PubChem BioAssay
The source made the active and inactive calls.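 Rule for the calls, unless noted: active = visually confirmed hit in the image check and inhibition above 20%; inconclusive = visually confirmed hit but inhibition not above 20%; inactive = no visual hit in the image check.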

How the values were obtained:
[1] = inhibitors of TNFa-induced NFkB p65 translocation, primary screen, imaging, HUVEC, MLSMR starter and 10KST1 sets (AID 438;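 active = inhibition above 20% together with a positive visual image hit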;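 note: compound added about 3h40 before a 20 min TNFalpha stimulation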;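 for inhibition: signal is the nuclear over cytoplasmic p65 intensity ratio per well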); settings: HUVEC TNFa-induced p65 nuclear translocation; cell count: measured here: nuclei count (cytotoxicity indicator), at 2.08 µM; inhibition: at 2 µM, stronger effect = higher value, 0% TNFa-plus-vehicle, 100% no-TNFa wells
[2] = reduction of polyQ htt aggregates in cells – imaging, exon1htt(103Q)mCFP cells, high-content imaging, primary screen (AID 483;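 active = visual image review flags a hit and inhibition of aggregation exceeds 20%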;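 note: compound exposure lasted 3 days before fixation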;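 for nuclei count: percent of the per-plate median nuclei count of sample wells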); settings: exon1htt(103Q)mCFP cell line, aggregate imaging, at 2 µM; inhibition of aggregation: stronger effect = higher value; nuclei count: measured here: cell count, toxicity
[3] = endothelial E-selectin expression blockers – imaging, HUVEC, immunofluorescence, MLSMR starter and 10KST1 sets, primary screen (AID 487); settings: HUVEC TNFalpha-induced E-selectin immunofluorescence imaging, at 2 µM; inhibition: stronger effect = higher value; nuclei count: measured here: cell number, toxicity;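 for inhibition: signal is fraction of cell area covered by stained E-selectin grains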;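 for nuclei count: 100% = median nuclei count of all wells on the same plate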
[4] = molecular target: Voltage-gated potassium channel subunit beta-2 (Rattus norvegicus) (UniProt P62483); assay: inhibitors of rat Kvbeta2 reductase activity – biochemical, NADPH fluorescence, primary screen (AID 622;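 active = fluorescence slope higher than the sample average by over 3 SD, cut at about -0.22 in these data, passing the limit was not always enough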;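 note: slope of raw intensity against log time taken from 70 to 1610 s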); settings: recombinant KvBeta, 4-cyanobenzaldehyde reduction, at 10 µM, stronger effect = higher value
Voltage-gated potassium channel subunit beta-2 (Rattus norvegicus), sequence (P62483 whole entry, looked up): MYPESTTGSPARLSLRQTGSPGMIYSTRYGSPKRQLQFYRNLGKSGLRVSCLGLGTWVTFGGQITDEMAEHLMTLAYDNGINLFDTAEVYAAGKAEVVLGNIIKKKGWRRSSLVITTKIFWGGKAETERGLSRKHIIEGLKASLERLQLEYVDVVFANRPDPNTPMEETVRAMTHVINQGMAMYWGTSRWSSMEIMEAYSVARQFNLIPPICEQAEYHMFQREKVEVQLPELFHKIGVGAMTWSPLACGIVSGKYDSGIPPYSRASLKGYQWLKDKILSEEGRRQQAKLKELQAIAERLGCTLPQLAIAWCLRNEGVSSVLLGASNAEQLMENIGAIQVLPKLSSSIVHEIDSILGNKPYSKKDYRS

[5] = molecular target: Voltage-gated potassium channel subunit beta-2 (Rattus norvegicus) (UniProt P62483); assay: enhancers of rat Kvbeta2 NADPH turnover – biochemical, NADPH fluorescence, primary screen (AID 623;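 active = NADPH fluorescence slope more negative than the mean of all samples by about 3 SD, 99.7% confidence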;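 note: fluorescence intensity change per second fitted from 20 to 320 s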); settings: Recombinant KvBeta, NADPH fluorescence decrease slope, 10 min; at 10 µM; stronger effect = lower value
[6] = molecular target: Muscarinic acetylcholine receptor M4 (Homo sapiens) (UniProt P08173); assay: M4-linked GIRK flux change, two-sided – cell-based, HEK293 M4/GIRK, thallium flux, BTC-AM, M4 allosteric agonist project, primary screen (AID 625;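 active = fluorescence slope after compound addition differing from the mean of all tested samples at 99.7% confidence, mostly higher but some lower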;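 note: thallium influx through GIRK channels coupled to M4 in HEK293 cells with BTC-AM dye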); settings: at 10 µM, actives lie on both sides
Muscarinic acetylcholine receptor M4 (Homo sapiens), sequence (P08173 whole entry, looked up): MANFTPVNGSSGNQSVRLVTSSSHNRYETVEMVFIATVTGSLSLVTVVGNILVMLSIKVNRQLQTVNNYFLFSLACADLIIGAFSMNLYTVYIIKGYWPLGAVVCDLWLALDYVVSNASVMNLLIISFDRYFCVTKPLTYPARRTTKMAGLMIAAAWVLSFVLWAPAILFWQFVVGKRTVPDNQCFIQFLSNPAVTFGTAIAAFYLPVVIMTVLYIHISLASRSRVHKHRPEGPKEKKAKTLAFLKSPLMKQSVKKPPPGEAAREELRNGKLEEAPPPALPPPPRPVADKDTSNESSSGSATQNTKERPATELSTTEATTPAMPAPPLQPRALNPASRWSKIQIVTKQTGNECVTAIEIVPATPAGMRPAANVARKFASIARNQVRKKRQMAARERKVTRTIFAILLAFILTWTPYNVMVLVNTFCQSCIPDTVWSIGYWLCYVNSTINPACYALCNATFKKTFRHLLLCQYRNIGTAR
How it was run: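 Material – HEK293 cells with M4 receptor and GIRK channels · Buffer or medium – pH 7.3 thallium assay buffer · Doses – one dose, 10 µM final · Timing – cells overnight at 37 °C, BTC-AM loading 1 h, reads 2 min total · Measured by – kinetic fluorescence with BTC-AM dye · Controls – carbachol and DMSO controls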

[7] = blockers of RIG-like receptor reporter activation – cell-based, Sendai virus stimulus, luciferase, 10K MLSCN set, TLR/RLR signaling modifier project, primary screen (AID 602276;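 active = inhibition at or above 50% at 10 µM; inactive = inhibition below 50%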;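 note: firefly luciferase from ISG56 promoter only with Renilla not read in this screen; 0% = Sendai virus plus DMSO and 100% = medium plus DMSO without virus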); settings: HEK293 RL24 IRF3 luciferase reporter, at 10 µM, stronger effect = higher value
[8] = TLR3 IRF3 reporter activation blockers – cell-based, poly I:C stimulus, luciferase, 10K MLSCN set, primary screen (AID 602277;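 active = inhibition of the reporter signal at or above 50%; inactive = inhibition below 50%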); settings: HEK293-TLR3 RL24 IRF3 luciferase reporter, at 10 µM, stronger effect = higher value

| SMILES | cell count [1] | inhibition [1] | inhibition of aggregation [2] | nuclei count [2] [%] | inhibition [3] | nuclei count [3] [%] | fluorescence slope [4] | NADPH fluorescence slope [5] | fluorescence slope [6] | inhibition [7] | inhibition [8] |
| --- | --- | --- | --- | --- | --- | --- | --- | --- | --- | --- | --- |
| CCCOc1ccc(C2C(C(=O)c3ccc(C)o3)=C(O)C(=O)N2Cc2cccnc2)cc1 (stereo not drawn) | 755 | -2.8% (inactive) | -9.2% (inactive) | 105 | 35.3% (inactive) | 107 | -0.495 (inactive) | 9.3e-06 (inactive) | 0.00434 (inactive) | 9.82% (inactive) | 3.74% (inactive) |
| Cc1cccn2c(=O)c3cc(C#N)c(=NC(=O)c4ccncc4)n(Cc4ccco4)c3nc12 | 386 | -1% (inactive) | 5% (inactive) | 99.9 | -36.9% (inactive) | 114 | -0.535 (inactive) | -1.2e-05 (inactive) | 0.00818 (inactive) | 10.3% (inactive) | 19.4% (inactive) |
| CCC(=O)N1CCc2cc(S(=O)(=O)CCC(=O)Nc3c(C)n(C)n(-c4ccccc4)c3=O)ccc21 | 598 | 7.7% (inactive) | -10.8% (inactive) | 116 | -110% (inactive) | 121 | -0.434 (inactive) | 0.000106 (inactive) | 0.00486 (inactive) | 2.43% (inactive) | 13.1% (inactive) |
| COc1ccc(OC)c(NC(=O)CCN2CCN(c3ccccc3F)CC2)c1 | 529 | 10.1% (inactive) | 10.6% (inactive) | 81.2 | -63.8% (inactive) | 101 | -0.54 (inactive) | -3.3e-05 (inactive) | 0.00417 (inactive) | 1.17% (inactive) | 0.616% (inactive) |
| CCOC(=O)N1CCN(C(=O)CCc2c(C)nc3c(c(C)nn3-c3ccc(C)c(C)c3)c2C)CC1 | 653 | 0.9% (inactive) | -9.9% (inactive) | 100 | -63.4% (inactive) | 116 | -0.594 (inactive) | 1.1e-05 (inactive) | 0.00541 (inactive) | 20.5% (inactive) | 13.8% (inactive) |
| Cc1c(C(=O)O)sc2ncn(C)c(=O)c12 | 745 | 2.8% (inactive) | -9% (inactive) | 116 | 21% (inactive) | 106 | -0.553 (inactive) | -2.2e-05 (inactive) | 0.00525 (inactive) | 2.12% (inactive) | -1.59% (inactive) |
| O=C(c1cc(-c2ccco2)nn1-c1cccc(Cl)c1)N1CCCCC1 | 502 | -4.7% (inactive) | -5.1% (inactive) | 91 | 1.9% (inactive) | 100 | -0.588 (inactive) | -1.4e-05 (inactive) | 0.0049 (inactive) | 22.9% (inactive) | 36.1% (inactive) |
| Cc1cc(NC(=O)C2CCCC2)nc2c1c(=O)oc1ccccc12 | 601 | -3.4% (inactive) | 12.4% (inactive) | 98.2 | -16.3% (inactive) | 106 | -0.578 (inactive) | -4.4e-05 (inactive) | 0.00687 (inactive) | 7.38% (inactive) | 9.88% (inactive) |
| COCCCNC(=O)C(Cc1ccccc1)NS(=O)(=O)c1ccc2c(c1)c(=O)n(C)c(=O)n2C (stereo not drawn) | 561 | -2.5% (inactive) | 42.3% (active) | 94.5 | -10.2% (inactive) | 117 | -0.468 (inactive) | -8e-06 (inactive) | 0.00611 (inactive) | -1.6% (inactive) | 19.2% (inactive) |
| Cc1cc(C)c2c(n1)nn1c(N3CCN(c4ccccc4C)CC3)cc(C)nc21 | 420 | -11.8% (inactive) | -116% (inactive) | 81 | -52.8% (inactive) | 110 | -0.447 (inactive) | 1.5e-05 (inactive) | 0.00576 (inactive) | -4.5% (inactive) | -6.94% (inactive) |
| Cc1nn(Cc2ccccc2Cl)c(C)c1NC(=O)C1C2CCC(O2)C1C(=O)O (stereo not drawn) | 625 | 7.7% (inactive) | 0.3% (inactive) | 101 | 16.3% (inactive) | 96.3 | -0.494 (inactive) | -3.1e-05 (inactive) | 0.00475 (inactive) | -10.5% (inactive) | -23.8% (inactive) |
| CCC(C)NC(=O)c1cc(-c2ccc(OC)cc2)on1 (stereo not drawn) | 689 | -15.5% (inactive) | 1.3% (inactive) | 101 | 13.2% (inactive) | 108 | -0.286 (inactive) | -1.4e-05 (inactive) | 0.00668 (inactive) | -45.5% (inactive) | -170% (inactive) |
| CCOCCCNC(=O)c1c[nH]c2ccc(S(=O)(=O)Nc3cccc(OC)c3)cc2c1=O | 337 | -3.1% (inactive) | -12.3% (inactive) | 99.2 | -85.4% (inactive) | 105 | -0.599 (inactive) | -3.6e-05 (inactive) | 0.00605 (inactive) | 0.375% (inactive) | 0.559% (inactive) |
| CCn1c(SCC(=O)NCc2ccco2)nc2c(c1=O)SC(C)C2 (stereo not drawn) | 368 | 8.3% (inactive) | -2.9% (inactive) | 101 | -14.8% (inactive) | 115 | -0.4 (inactive) | -0.000131 (inactive) | 0.0058 (inactive) | 4.07% (inactive) | 9.1% (inactive) |
| COc1cc(=O)[nH]c(SCc2c(F)c(F)c(F)c(F)c2F)n1 | 546 | 2.2% (inactive) | 6.7% (inactive) | 87.6 | -11.4% (inactive) | 104 | -0.436 (inactive) | -4e-05 (inactive) | 0.00944 (inactive) | -4.06% (inactive) | 22.3% (inactive) |
| Cc1ccc(S(=O)(=O)NCCC(=O)OCn2nnc3ccccc3c2=O)cc1 | 603 | -0.8% (inactive) | 5% (inactive) | 102 | -272% (inactive) | 119 | -0.454 (inactive) | -4.9e-05 (inactive) | 0.00588 (inactive) | 15.2% (inactive) | 28% (inactive) |
| CC(O)c1nc2ccccc2n1C1CCCCC1 (stereo not drawn) | 631 | -19.6% (inactive) | -4.7% (inactive) | 99.7 | -16.4% (inactive) | 111 | -0.585 (inactive) | 4.8e-06 (inactive) | 0.00511 (inactive) | 20.2% (inactive) | 24.7% (inactive) |
| O=C(NCC(=O)N(CCc1ccccc1)C(C(=O)NC1CCCC1)c1cccnc1)c1ccco1 (stereo not drawn) | 464 | 6.5% (inactive) | 2.2% (inactive) | 108 | -126% (inactive) | 141 | -0.493 (inactive) | 1.4e-05 (inactive) | 0.00509 (inactive) | 7.14% (inactive) | 6.57% (inactive) |
| CCN(c1cccc(C)c1)S(=O)(=O)c1ccc2[nH]c(=O)c(=O)[nH]c2c1 | 415 | 6.2% (inactive) | 7.1% (inactive) | 93.5 | -8.3% (inactive) | 98 | -0.514 (inactive) | -0.000128 (inactive) | 0.00491 (inactive) | 12.5% (inactive) | 21.6% (inactive) |
| COc1cc(C(=O)N2CCN(C(=O)CC(C)C)CC2)cc(OC)c1OC | 550 | 3.6% (inactive) | 5% (inactive) | 105 | -73.6% (inactive) | 117 | -0.47 (inactive) | 7.6e-05 (inactive) | 0.00561 (inactive) | -10.1% (inactive) | -1.34% (inactive) |
| COc1cc(OC)cc(-c2nc3cc(C)ccc3o2)c1 | 424 | 1.7% (inactive) | -2% (inactive) | 90.1 | -55.4% (inactive) | 99.4 | -0.55 (inactive) | -4.6e-05 (inactive) | 0.00552 (inactive) | -23.5% (inactive) | -45.9% (inactive) |
| CCn1nnnc1SCC(=O)Nc1nnc(C(C)C)s1 | 324 | -3% (inactive) | 21.9% (inactive) | 96.2 | 1% (inactive) | 116 | -0.361 (inactive) | -4.7e-05 (inactive) | 0.0049 (inactive) | 5.57% (inactive) | -1.53% (inactive) |
| CC1CCCCN1CCNC(=O)c1ccc2c(=O)n(CCc3ccccc3)c(=O)[nH]c2c1 (stereo not drawn) | 105 | 116% (active) | 12.7% (inactive) | 91.2 | -3.9% (inactive) | 119 | -0.279 (inactive) | -3.6e-05 (inactive) | 0.00585 (inactive) | 2.66% (inactive) | -7.7% (inactive) |
| CC(C)(C)n1ncc2c(=O)n(CC(=O)c3ccccc3)cnc21 | 473 | -1% (inactive) | -4.1% (inactive) | 126 | 22.9% (inactive) | 105 | -0.534 (inactive) | -2.2e-05 (inactive) | 0.00534 (inactive) | -21.3% (inactive) | -59.6% (inactive) |
| CCSC1(SCC)N=C(N)C2(C#N)C(c3ccccc3)NC(C)=C(C)C12C#N (stereo not drawn) | 422 | 2% (inactive) | 13.7% (inactive) | 108 | -15.4% (inactive) | 120 | -0.401 (inactive) | -1.2e-05 (inactive) | 0.00608 (inactive) | 7.48% (inactive) | 17.3% (inactive) |
| COc1cccc(NC(=O)COc2ccccc2C(N)=O)c1 | 221 | -1.2% (inactive) | 19.1% (inactive) | 83.6 | 14.7% (inactive) | 78 | -0.589 (inactive) | 6.4e-05 (inactive) | 0.00613 (inactive) | -78.1% (inactive) | -182% (inactive) |
| N#Cc1c(N2C(=O)C3C4C=CC(C4)C3C2=O)sc2c1CCC2 (stereo not drawn) | 493 | -24.7% (inactive) | -12.7% (inactive) | 92.9 | -17.4% (inactive) | 96.7 | -0.417 (inactive) | -5.2e-05 (inactive) | 0.00524 (inactive) | 14.5% (inactive) | 18.6% (inactive) |
| Cc1ccc(-n2ncc3c(=O)n(CC(=O)NC4CCCCC4)cnc32)cc1C | 281 | -0.3% (inactive) | 4.3% (inactive) | 96.7 | -3.3% (inactive) | 106 | -0.575 (inactive) | 2.2e-05 (inactive) | 0.00615 (inactive) | 13.5% (inactive) | 15.1% (inactive) |
